{"source": "ChEMBL document CHEMBL1811814", "about": "“Synthesis and evaluation of indole, pyrazole, chromone and pyrimidine based conjugates for tumor growth inhibitory activities--development of highly efficacious cytotoxic agents” (Eur J Med Chem, 2010)", "assay_type_in_all_cases": "functional", "key": {"HCT-116": {"system": "HCT-116", "experiment": "Growth inhibition of human HCT116 cells", "settings": "for CC50: read-out: LC50 (the source's name)"}, "NCI/ADR-RES": {"system": "NCI/ADR-RES", "experiment": "Growth inhibition of human NCI/ADR-RES cells", "settings": "for CC50: read-out: LC50 (the source's name)"}, "K562": {"system": "K562", "experiment": "Growth inhibition of human K562 cells", "settings": "for CC50: read-out: LC50 (the source's name)"}, "MDA-MB-231": {"system": "MDA-MB-231", "experiment": "Growth inhibition of human MDA-MB-231 cells assessed tumor cell growth at 10^-5 M", "set-up": "scale not given: the % may be the effect or the level left", "in_short": "(§1)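 NCI 60-human-tumor-cell-line panel screen. Each compound was tested at a single concentration of 10^-5 M, and percent growth of tumor cells was recorded for each cell line. Growth inhibition was expressed from these percent-growth values.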"}, "NCI-H23": {"system": "NCI-H23", "experiment": "Growth inhibition of human NCI-H23 cells assessed tumor cell growth at 10^-5 M", "set-up": "scale not given: the % may be the effect or the level left", "in_short": "as §1"}, "UO-31": {"system": "UO-31", "experiment": "Growth inhibition of human UO31 cells", "settings": "for CC50: read-out: LC50 (the source's name)"}, "HOP-62": {"system": "HOP-62", "experiment": "Growth inhibition of human HOP62 cells assessed tumor cell growth at 10^-5 M", "set-up": "scale not given: the % may be the effect or the level left", "in_short": "as §1"}, "A498": {"system": "A498", "experiment": "Growth inhibition of human A498 cells assessed tumor cell growth at 10^-5 M", "set-up": "scale not given: the % may be the effect or the level left", "in_short": "as §1"}, "NCI-H226": {"system": "NCI-H226", "experiment": "Growth inhibition of human NCI-H226 cells", "settings": "for CC50: read-out: LC50 (the source's name)"}, "SF-539": {"system": "SF-539", "experiment": "Growth inhibition of human SF539 cells assessed tumor cell growth at 10^-5 M", "set-up": "scale not given: the % may be the effect or the level left", "in_short": "as §1"}, "MCF7": {"system": "MCF7", "experiment": "Growth inhibition of human MCF7 cells", "settings": "for CC50: read-out: LC50 (the source's name)"}, "SK-MEL-28": {"system": "SK-MEL-28", "experiment": "Growth inhibition of human SK-MEL-28 cells", "settings": "for CC50: read-out: LC50 (the source's name)"}}}
{"compound": "O=C1Nc2ccccc2/C1=C/c1cn(C(=O)c2c(Cl)cccc2Cl)c2ccccc12", "values": [{"measurement": "GI50", "setting": "HCT-116", "result": 1.6, "unit": "µM"}, {"measurement": "CC50", "setting": "HCT-116", "result": 6.9, "unit": "µM"}, {"measurement": "GI50", "setting": "NCI/ADR-RES", "result": 3.4, "unit": "µM"}, {"measurement": "CC50", "setting": "NCI/ADR-RES", "result": "> 100", "unit": "µM"}, {"measurement": "GI50", "setting": "K562", "result": 3.1, "unit": "µM"}, {"measurement": "CC50", "setting": "K562", "result": "> 100", "unit": "µM"}, {"measurement": "Activity", "setting": "MDA-MB-231", "result": 55, "unit": "%"}, {"measurement": "Activity", "setting": "NCI-H23", "result": 56.9, "unit": "%"}, {"measurement": "GI50", "setting": "UO-31", "result": 1.1, "unit": "µM"}, {"measurement": "CC50", "setting": "UO-31", "result": 48.9, "unit": "µM"}, {"measurement": "Activity", "setting": "HOP-62", "result": 88.7, "unit": "%"}, {"measurement": "Activity", "setting": "A498", "result": 52.5, "unit": "%"}, {"measurement": "GI50", "setting": "NCI-H226", "result": 7.4, "unit": "µM"}, {"measurement": "CC50", "setting": "NCI-H226", "result": 83.1, "unit": "µM"}, {"measurement": "Activity", "setting": "SF-539", "result": 67.4, "unit": "%"}]}
{"compound": "O=C1/C(=C\\c2coc3ccccc3c2=O)c2ccccc2N1c1c(Cl)cccc1Cl", "values": [{"measurement": "GI50", "setting": "HCT-116", "result": 1.9, "unit": "µM"}, {"measurement": "CC50", "setting": "HCT-116", "result": "> 100", "unit": "µM"}, {"measurement": "GI50", "setting": "NCI/ADR-RES", "result": 3.3, "unit": "µM"}, {"measurement": "CC50", "setting": "NCI/ADR-RES", "result": "> 100", "unit": "µM"}, {"measurement": "GI50", "setting": "MCF7", "result": 3.2, "unit": "µM"}, {"measurement": "CC50", "setting": "MCF7", "result": "> 100", "unit": "µM"}, {"measurement": "GI50", "setting": "K562", "result": 2, "unit": "µM"}, {"measurement": "CC50", "setting": "K562", "result": "> 100", "unit": "µM"}, {"measurement": "Activity", "setting": "MDA-MB-231", "result": 60.45, "unit": "%"}, {"measurement": "Activity", "setting": "NCI-H23", "result": 55.41, "unit": "%"}, {"measurement": "GI50", "setting": "UO-31", "result": 1.8, "unit": "µM"}, {"measurement": "CC50", "setting": "UO-31", "result": "> 100", "unit": "µM"}, {"measurement": "Activity", "setting": "HOP-62", "result": 68.24, "unit": "%"}, {"measurement": "Activity", "setting": "A498", "result": 12.65, "unit": "%"}, {"measurement": "GI50", "setting": "SK-MEL-28", "result": 3.8, "unit": "µM"}, {"measurement": "CC50", "setting": "SK-MEL-28", "result": "> 100", "unit": "µM"}, {"measurement": "GI50", "setting": "NCI-H226", "result": 20.8, "unit": "µM"}, {"measurement": "CC50", "setting": "NCI-H226", "result": "> 100", "unit": "µM"}, {"measurement": "Activity", "setting": "SF-539", "result": 49.4, "unit": "%"}]}
{"compound": "O=C1/C(=C\\c2ccccn2)c2ccccc2N1c1c(Cl)cccc1Cl", "values": [{"measurement": "GI50", "setting": "HCT-116", "result": 1.7, "unit": "µM"}, {"measurement": "CC50", "setting": "HCT-116", "result": 6.9, "unit": "µM"}, {"measurement": "GI50", "setting": "NCI/ADR-RES", "result": 3, "unit": "µM"}, {"measurement": "CC50", "setting": "NCI/ADR-RES", "result": "> 100", "unit": "µM"}, {"measurement": "GI50", "setting": "K562", "result": 3.9, "unit": "µM"}, {"measurement": "CC50", "setting": "K562", "result": "> 100", "unit": "µM"}, {"measurement": "Activity", "setting": "MDA-MB-231", "result": 15.7, "unit": "%"}, {"measurement": "Activity", "setting": "NCI-H23", "result": 12.97, "unit": "%"}, {"measurement": "GI50", "setting": "UO-31", "result": 1.4, "unit": "µM"}, {"measurement": "CC50", "setting": "UO-31", "result": 6, "unit": "µM"}, {"measurement": "Activity", "setting": "HOP-62", "result": 5.17, "unit": "%"}, {"measurement": "Activity", "setting": "A498", "result": 21.33, "unit": "%"}, {"measurement": "GI50", "setting": "NCI-H226", "result": 0.01, "unit": "µM"}, {"measurement": "CC50", "setting": "NCI-H226", "result": 9.1, "unit": "µM"}, {"measurement": "Activity", "setting": "SF-539", "result": 1.27, "unit": "%"}]}
{"compound": "CC1=NN(c2cccc(Cl)c2)C(=O)/C1=C\\C=C\\c1ccccc1", "values": [{"measurement": "GI50", "setting": "HCT-116", "result": 1.5, "unit": "µM"}, {"measurement": "CC50", "setting": "HCT-116", "result": 6.1, "unit": "µM"}, {"measurement": "GI50", "setting": "NCI/ADR-RES", "result": 3.3, "unit": "µM"}, {"measurement": "CC50", "setting": "NCI/ADR-RES", "result": "> 100", "unit": "µM"}, {"measurement": "GI50", "setting": "MCF7", "result": 1.1, "unit": "µM"}, {"measurement": "CC50", "setting": "MCF7", "result": "> 100", "unit": "µM"}, {"measurement": "GI50", "setting": "K562", "result": 2.8, "unit": "µM"}, {"measurement": "CC50", "setting": "K562", "result": "> 100", "unit": "µM"}, {"measurement": "Activity", "setting": "MDA-MB-231", "result": 13.67, "unit": "%"}, {"measurement": "Activity", "setting": "NCI-H23", "result": 26.27, "unit": "%"}, {"measurement": "GI50", "setting": "UO-31", "result": 1.6, "unit": "µM"}, {"measurement": "CC50", "setting": "UO-31", "result": 7.5, "unit": "µM"}, {"measurement": "Activity", "setting": "HOP-62", "result": 6.78, "unit": "%"}, {"measurement": "Activity", "setting": "A498", "result": 109.76, "unit": "%"}, {"measurement": "GI50", "setting": "SK-MEL-28", "result": 2, "unit": "µM"}, {"measurement": "CC50", "setting": "SK-MEL-28", "result": 8.9, "unit": "µM"}, {"measurement": "GI50", "setting": "NCI-H226", "result": 2.6, "unit": "µM"}, {"measurement": "CC50", "setting": "NCI-H226", "result": 64.5, "unit": "µM"}, {"measurement": "Activity", "setting": "SF-539", "result": 21.62, "unit": "%"}]}
{"compound": "CC1=NN(c2cccc(Cl)c2)C(=O)/C1=C\\c1c(O)ccc2ccccc12", "values": [{"measurement": "GI50", "setting": "HCT-116", "result": "> 100", "unit": "µM"}, {"measurement": "CC50", "setting": "HCT-116", "result": "> 100", "unit": "µM"}, {"measurement": "GI50", "setting": "NCI/ADR-RES", "result": "> 100", "unit": "µM"}, {"measurement": "CC50", "setting": "NCI/ADR-RES", "result": "> 100", "unit": "µM"}, {"measurement": "GI50", "setting": "K562", "result": 44.6, "unit": "µM"}, {"measurement": "CC50", "setting": "K562", "result": "> 100", "unit": "µM"}, {"measurement": "Activity", "setting": "MDA-MB-231", "result": 4.08, "unit": "%"}, {"measurement": "Activity", "setting": "NCI-H23", "result": -1.95, "unit": "%"}, {"measurement": "GI50", "setting": "UO-31", "result": "> 100", "unit": "µM"}, {"measurement": "CC50", "setting": "UO-31", "result": "> 100", "unit": "µM"}, {"measurement": "Activity", "setting": "HOP-62", "result": -64.07, "unit": "%"}, {"measurement": "Activity", "setting": "A498", "result": 107.38, "unit": "%"}, {"measurement": "GI50", "setting": "NCI-H226", "result": 47.8, "unit": "µM"}, {"measurement": "CC50", "setting": "NCI-H226", "result": "> 100", "unit": "µM"}, {"measurement": "Activity", "setting": "SF-539", "result": 72.26, "unit": "%"}]}
